Experimental data published in ChEMBL document CHEMBL3817776, “Discovery and Structure-Activity Relationships of the Neoseptins: A New Class of Toll-like Receptor-4 (TLR4) Agonists” (J Med Chem, 2016).
Calls of active or inactive are those of the source. The rule behind the calls is not given here.

Legend:
[1] = system: Mus musculus; test: Adjuvant activity in C57BL/6J mouse assessed as increase in OVA-specific IgG2a levels at 250 mg/kg, im after 21 days by ELISA; format: functional, organism-based
Procedure, shortened: (§1)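 C57BL/6 mice, 4 per group, immunized i.m. with 100 µg ovalbumin (endotoxin <1 EU/mg) plus compound in propylene glycol vehicle, or vehicle alone. OVA-specific IgG subclasses in serum titrated by ELISA at day 21. Mean ± SEM.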

[2] = target: T1, Toll-like receptor 4 (Mus musculus) (UniProt Q9QUK6); test: (§2) Agonist activity at TLR4 in C57BL/6J mouse macrophages assessed as stimulation of TNFalpha release after 4 hrs by ELISA
T1 sequence (whole entry): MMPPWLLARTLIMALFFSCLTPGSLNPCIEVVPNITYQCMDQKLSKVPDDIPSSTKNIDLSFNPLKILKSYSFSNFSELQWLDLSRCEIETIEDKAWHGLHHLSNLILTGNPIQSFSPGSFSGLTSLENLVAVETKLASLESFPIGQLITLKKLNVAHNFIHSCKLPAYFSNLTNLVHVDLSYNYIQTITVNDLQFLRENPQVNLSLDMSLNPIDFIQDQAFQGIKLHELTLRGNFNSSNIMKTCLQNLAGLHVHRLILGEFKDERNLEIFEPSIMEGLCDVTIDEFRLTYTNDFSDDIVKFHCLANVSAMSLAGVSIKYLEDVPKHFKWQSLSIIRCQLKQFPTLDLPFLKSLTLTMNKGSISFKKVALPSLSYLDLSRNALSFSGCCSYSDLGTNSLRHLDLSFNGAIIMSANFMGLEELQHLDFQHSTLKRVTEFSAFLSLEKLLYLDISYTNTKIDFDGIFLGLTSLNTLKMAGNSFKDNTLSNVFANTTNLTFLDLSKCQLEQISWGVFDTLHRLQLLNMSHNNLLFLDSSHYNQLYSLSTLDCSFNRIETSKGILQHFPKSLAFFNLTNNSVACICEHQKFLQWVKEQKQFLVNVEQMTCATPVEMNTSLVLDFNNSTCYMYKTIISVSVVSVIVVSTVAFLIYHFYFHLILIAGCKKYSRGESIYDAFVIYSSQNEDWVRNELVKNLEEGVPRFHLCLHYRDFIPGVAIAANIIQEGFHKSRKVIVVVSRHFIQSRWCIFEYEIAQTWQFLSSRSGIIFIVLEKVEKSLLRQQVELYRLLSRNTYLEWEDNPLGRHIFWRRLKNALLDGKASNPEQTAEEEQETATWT
Procedure, shortened: (§3)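 Peritoneal macrophages from wild-type C57BL/6J mice, collected by PBS lavage and cultured in DMEM/10% FBS at 37 °C, 5% CO2. Seeded at 1 × 10^5 cells/well and treated 4 h with compound in DMSO (0.5% final) beside ultra-pure LPS and DMSO controls. Supernatant TNF-α measured by ELISA; mean of triplicates.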

[3] = target: T2, Toll-like receptor 4 (Mus musculus, UniProt Q9QUK6); test: as §2; procedure, shortened: as §3
T2 sequence (Q9QUK6 whole entry): T1 sequence (whole entry)

[4] = system: Mus musculus; test: Adjuvant activity in C57BL/6J mouse assessed as increase in OVA-specific IgG2b levels at 250 mg/kg, im after 21 days by ELISA; format: functional, organism-based; procedure, shortened: as §1
[5] = system: Macrophage; test: Induction of TNFalpha release in C57BL/6J mouse macrophages harboring TLR7 rsq1/rsq1 mutant at 50 uM after 4 hrs by ELISA; format: functional, cell-based
Procedure, shortened: (§4)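 Macrophages taken from mice carrying disabling germline mutations or knockouts in TLR or signaling-pathway genes. Exposed to compound at 50 µM; TNF-α released into the medium measured by ELISA. Results representative of two independent experiments; error bars SEM.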

[6] = target: T1, Toll-like receptor 4 (Mus musculus); test: Agonist activity at TLR4 receptor in C57BL/6J mouse macrophages harboring Ikbkg panr2/Y mutant assessed as induction of TNFalpha release at 50 uM after 4 hrs by ELISA; procedure, shortened: as §4
[7] = target: T1, Toll-like receptor 4 (Mus musculus); test: Agonist activity at TLR4 receptor in LY96 deficient C57BL/6J mouse macrophages assessed as induction of TNFalpha release at 50 uM after 4 hrs by ELISA; procedure, shortened: as §4
[8] = system: Mus musculus; test: Adjuvant activity in C57BL/6J mouse assessed as increase in OVA-specific IgG3 levels at 250 mg/kg, im after 21 days by ELISA; format: functional, organism-based; procedure, shortened: as §1
[9] = system: Macrophage; test: Induction of TNFalpha release in C57BL/6J mouse macrophages harboring TLR6 int/int mutant at 50 uM after 4 hrs by ELISA; format: functional, cell-based; procedure, shortened: as §4
[10] = target: T1, Toll-like receptor 4 (Mus musculus); test: Agonist activity at TLR4 receptor in C57BL/6J mouse macrophages harboring MYD88 poc/poc mutant assessed as induction of TNFalpha release at 50 uM after 4 hrs by ELISA; procedure, shortened: as §4
[11] = target: T1, Toll-like receptor 4 (Mus musculus); test: Agonist activity at TLR4 receptor in C57BL/6J mouse macrophages harboring Irak4 otiose/otiose mutant assessed as induction of TNFalpha release at 50 uM after 4 hrs by ELISA; procedure, shortened: as §4
[12] = system: Macrophage; test: Induction of TNFalpha release in C57BL/6J mouse macrophages harboring TLR9 CpG3/CpG3 mutant at 50 uM after 4 hrs by ELISA; format: functional, cell-based; procedure, shortened: as §4
[13] = target: T1, Toll-like receptor 4 (Mus musculus); test: Agonist activity at TLR4 receptor in C57BL/6J mouse macrophages harboring Ticam1 Lps2/Lps2 mutant assessed as induction of TNFalpha release at 50 uM after 4 hrs by ELISA; procedure, shortened: as §4
[14] = species on record: Mus musculus; test: Agonist activity at TLR4 lps3/lps3 mutant in C57BL/6J mouse macrophages assessed as stimulated release of TNFalpha after 4 hrs by ELISA; procedure, shortened: as §4
[15] = system: Macrophage; test: Induction of TNFalpha release in TLR3 deficient C57BL/6J mouse macrophages at 50 uM after 4 hrs by ELISA; format: functional, cell-based; procedure, shortened: as §4
[16] = system: Macrophage; test: Induction of TNFalpha release in C57BL/6J mouse macrophages harboring CD14 hdl/hdl mutant at 50 uM after 4 hrs by ELISA; format: functional, cell-based; procedure, shortened: as §4
[17] = system: Macrophage; test: Induction of TNFalpha release in C57BL/6J mouse macrophages harboring TLR2 ingd/ingd mutant at 50 uM after 4 hrs by ELISA; format: functional, cell-based; procedure, shortened: as §4
[18] = system: Mus musculus; test: Adjuvant activity in C57BL/6J mouse assessed as increase in OVA-specific IgG1 levels up to 250 mg/kg, im after 21 days by ELISA; format: functional, organism-based; procedure, shortened: as §1

Activity [2]: Dose-dependent effect
EC50 [3]: 18.5 µM
Activity [6]: inactive
Activity [7]: inactive
Activity [10]: inactive
Activity [11]: inactive
Activity [13]: inactive
Activity [14]: inactive
SMILES: CC(C)(C)OC(=O)[C@H](CCc1ccccc1)NC(=O)c1ccc(N)c(CCc2ccc(O)cc2)c1
Activity [1]: Active
Activity [4]: Active
Activity [5]: Active
Activity [8]: Active
Activity [9]: Active
Activity [12]: Active
Activity [15]: Active
Activity [16]: Active
Activity [17]: Active
Activity [18]: Dose-dependent effect
